One experiment addresses T1, Histone deacetylase 8 (Homo sapiens, UniProt Q9BY41).
T1 sequence (Q9BY41 whole entry): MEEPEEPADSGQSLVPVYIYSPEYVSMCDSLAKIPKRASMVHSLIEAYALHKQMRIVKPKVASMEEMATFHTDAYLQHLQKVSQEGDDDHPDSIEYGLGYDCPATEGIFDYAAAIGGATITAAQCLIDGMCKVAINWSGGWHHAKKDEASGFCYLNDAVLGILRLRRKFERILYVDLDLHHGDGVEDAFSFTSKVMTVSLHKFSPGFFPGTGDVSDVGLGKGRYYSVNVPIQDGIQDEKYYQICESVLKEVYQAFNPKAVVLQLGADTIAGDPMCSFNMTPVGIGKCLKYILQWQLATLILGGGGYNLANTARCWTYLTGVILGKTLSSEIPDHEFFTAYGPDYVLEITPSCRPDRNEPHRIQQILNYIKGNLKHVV
In words: Inhibition of human recombinant HDAC8. The gist of the method: (§1)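 Recombinant HDAC isoforms incubated with acetyl-lysine tripeptide–AMC substrate (mimics histone H4 K12), or trifluoroacetyl-lysine-AMC for class IIa enzymes, each substrate at its Km; trypsin cleavage of deacetylated product releases fluorescent AMC. IC50 from two experiments in duplicate, mean ± SD.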

Experiment [1] deals with T2, Protein deacetylase HDAC6 (Homo sapiens) (UniProt Q9UBN7).
T2 sequence (whole entry): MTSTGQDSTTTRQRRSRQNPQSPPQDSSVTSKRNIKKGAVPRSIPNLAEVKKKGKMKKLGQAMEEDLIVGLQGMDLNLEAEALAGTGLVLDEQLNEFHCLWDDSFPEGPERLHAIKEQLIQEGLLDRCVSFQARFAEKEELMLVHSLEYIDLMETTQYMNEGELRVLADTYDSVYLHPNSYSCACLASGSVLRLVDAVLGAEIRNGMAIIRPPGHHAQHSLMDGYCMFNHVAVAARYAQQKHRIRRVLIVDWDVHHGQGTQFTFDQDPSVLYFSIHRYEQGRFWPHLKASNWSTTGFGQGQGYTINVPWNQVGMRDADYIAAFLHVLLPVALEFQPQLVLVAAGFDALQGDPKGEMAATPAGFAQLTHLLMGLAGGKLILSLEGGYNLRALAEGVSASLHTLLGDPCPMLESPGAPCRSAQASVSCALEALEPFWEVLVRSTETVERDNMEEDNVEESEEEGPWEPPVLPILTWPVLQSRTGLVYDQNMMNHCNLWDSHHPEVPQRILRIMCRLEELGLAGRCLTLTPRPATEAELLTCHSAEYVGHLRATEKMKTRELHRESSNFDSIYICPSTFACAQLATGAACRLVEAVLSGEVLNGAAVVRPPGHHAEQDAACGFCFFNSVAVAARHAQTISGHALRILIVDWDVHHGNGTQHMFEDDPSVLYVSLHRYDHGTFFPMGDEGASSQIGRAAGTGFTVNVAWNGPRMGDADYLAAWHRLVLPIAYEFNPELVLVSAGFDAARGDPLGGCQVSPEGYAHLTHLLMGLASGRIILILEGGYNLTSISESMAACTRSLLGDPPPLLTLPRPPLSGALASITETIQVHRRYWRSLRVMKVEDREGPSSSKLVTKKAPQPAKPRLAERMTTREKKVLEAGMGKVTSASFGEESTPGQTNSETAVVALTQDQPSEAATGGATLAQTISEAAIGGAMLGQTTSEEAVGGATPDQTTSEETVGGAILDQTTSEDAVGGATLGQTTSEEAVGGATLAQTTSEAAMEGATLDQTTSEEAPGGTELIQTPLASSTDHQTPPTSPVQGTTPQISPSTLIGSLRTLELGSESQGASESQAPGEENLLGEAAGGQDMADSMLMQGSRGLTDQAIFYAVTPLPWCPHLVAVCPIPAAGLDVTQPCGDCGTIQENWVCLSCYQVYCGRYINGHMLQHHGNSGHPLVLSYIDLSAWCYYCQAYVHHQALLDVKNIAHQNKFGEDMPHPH
In words: Inhibition of HDAC6 in human HeLa cells assessed as acetylation of tubulin after 24 hrs by immunofluorescence assay. Format: cell-based. The gist of the method: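 HeLa cells treated 24 h at the indicated doses; tubulin acetylation quantified by immunofluorescence.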

The target in the next experiment is Histone deacetylase 9 (Homo sapiens, UniProt Q9UKV0). Nature of the experiment: Inhibition of human recombinant HDAC9. Put shortly:
as §1

The species named for the next experiment is Mus musculus. In words: Inhibition of HDAC in mouse primary forebrain neurons assessed as acetylation of histone H3 lysine 9 at 92.5 uM after 24 hrs by immunofluorescence assay.
The target in experiment [2] is T3, Protein deacetylase HDAC6 (Mus musculus) (UniProt Q9Z2V5).
T3 sequence (whole entry): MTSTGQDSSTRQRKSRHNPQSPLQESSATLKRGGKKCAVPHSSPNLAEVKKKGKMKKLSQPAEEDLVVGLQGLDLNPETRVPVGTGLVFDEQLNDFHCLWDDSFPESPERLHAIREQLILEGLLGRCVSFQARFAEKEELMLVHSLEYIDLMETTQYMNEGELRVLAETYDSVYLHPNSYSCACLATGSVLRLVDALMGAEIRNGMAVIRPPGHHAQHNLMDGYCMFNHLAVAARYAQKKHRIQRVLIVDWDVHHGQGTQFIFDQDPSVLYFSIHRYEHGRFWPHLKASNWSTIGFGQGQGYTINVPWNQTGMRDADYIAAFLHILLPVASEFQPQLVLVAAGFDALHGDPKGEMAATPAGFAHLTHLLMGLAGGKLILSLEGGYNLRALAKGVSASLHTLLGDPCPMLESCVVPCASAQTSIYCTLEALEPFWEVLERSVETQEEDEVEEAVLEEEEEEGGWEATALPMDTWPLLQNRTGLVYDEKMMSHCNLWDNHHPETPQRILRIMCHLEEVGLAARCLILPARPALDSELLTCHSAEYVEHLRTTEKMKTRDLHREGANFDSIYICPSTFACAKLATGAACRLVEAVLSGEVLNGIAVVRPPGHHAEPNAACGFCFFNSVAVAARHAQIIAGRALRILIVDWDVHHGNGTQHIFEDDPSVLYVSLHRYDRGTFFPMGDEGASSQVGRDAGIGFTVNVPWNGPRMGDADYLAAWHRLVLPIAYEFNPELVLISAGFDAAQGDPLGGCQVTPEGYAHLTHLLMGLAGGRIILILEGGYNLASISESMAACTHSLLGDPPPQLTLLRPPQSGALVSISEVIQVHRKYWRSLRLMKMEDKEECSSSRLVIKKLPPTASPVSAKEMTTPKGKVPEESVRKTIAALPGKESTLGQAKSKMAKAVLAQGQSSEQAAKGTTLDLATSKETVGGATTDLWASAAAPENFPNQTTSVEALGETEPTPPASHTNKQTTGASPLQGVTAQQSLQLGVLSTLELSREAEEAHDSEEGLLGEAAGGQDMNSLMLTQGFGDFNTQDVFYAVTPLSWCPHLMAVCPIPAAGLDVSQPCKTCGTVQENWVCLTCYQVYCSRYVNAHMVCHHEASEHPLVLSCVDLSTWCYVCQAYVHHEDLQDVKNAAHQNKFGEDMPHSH
In words: Inhibition of HDAC6 in mouse primary forebrain neurons assessed as acetylation of tubulin at 92.5 uM after 24 hrs by immunofluorescence assay. Put shortly: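 Primary mouse forebrain cultures treated 24 h at a single concentration; tubulin acetylation measured by immunofluorescence.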

For two compounds, IC50 and inhibition results are on record in ChEMBL document CHEMBL1671826, “Effect of Inhibiting Histone Deacetylase with Short-Chain Carboxylic Acids and Their Hydroxamic Acid Analogs on Vertebrate Development and Neuronal Chromatin” (ACS Med Chem Lett, 2011).

What is called IC50 is the concentration at which inhibition is half-maximal.

Calls of active or inactive are those of the source. The calls are words filed in the database; no cut-off is given here. Bounds are passed on as bounds.

Chain of Histone deacetylase 9 (Q9UKV0 whole entry): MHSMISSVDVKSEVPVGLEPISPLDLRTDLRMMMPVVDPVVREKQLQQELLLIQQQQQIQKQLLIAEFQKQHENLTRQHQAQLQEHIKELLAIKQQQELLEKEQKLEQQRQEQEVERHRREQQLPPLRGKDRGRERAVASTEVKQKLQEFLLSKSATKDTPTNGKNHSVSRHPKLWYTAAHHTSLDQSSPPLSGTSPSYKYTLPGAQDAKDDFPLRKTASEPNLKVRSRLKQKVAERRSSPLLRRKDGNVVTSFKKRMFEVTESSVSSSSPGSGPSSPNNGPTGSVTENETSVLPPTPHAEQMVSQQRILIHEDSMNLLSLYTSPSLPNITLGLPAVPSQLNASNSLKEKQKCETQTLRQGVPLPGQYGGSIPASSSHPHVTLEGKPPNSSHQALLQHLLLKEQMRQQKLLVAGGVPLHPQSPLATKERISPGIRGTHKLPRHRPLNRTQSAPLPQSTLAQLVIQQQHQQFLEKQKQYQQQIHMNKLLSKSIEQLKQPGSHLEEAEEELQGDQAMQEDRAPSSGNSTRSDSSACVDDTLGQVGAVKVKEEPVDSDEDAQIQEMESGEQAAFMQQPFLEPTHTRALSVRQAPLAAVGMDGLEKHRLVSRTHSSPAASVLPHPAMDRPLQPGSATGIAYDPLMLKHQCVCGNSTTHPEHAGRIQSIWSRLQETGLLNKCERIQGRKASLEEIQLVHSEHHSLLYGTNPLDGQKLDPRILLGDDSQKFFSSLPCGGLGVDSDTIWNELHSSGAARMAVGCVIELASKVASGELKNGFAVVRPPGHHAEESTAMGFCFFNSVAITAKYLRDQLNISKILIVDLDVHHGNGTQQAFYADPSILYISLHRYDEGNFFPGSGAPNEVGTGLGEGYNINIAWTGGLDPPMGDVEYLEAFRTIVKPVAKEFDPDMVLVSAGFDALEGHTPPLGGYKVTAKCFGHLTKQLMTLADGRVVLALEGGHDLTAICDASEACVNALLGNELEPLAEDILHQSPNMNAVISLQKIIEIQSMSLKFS

With `O=C(O)CCCc1ccccc1`, the values for the IC50 at Histone deacetylase 8 and on Histone deacetylase 9 were 93 µM and greater than 2000 µM, respectively. The inhibition result (in experiment [1]; in the experiment filed under Mus musculus) was “inactive” throughout. Also, the inhibition entry in experiment [2] was “Active”.
Turning to `CCCC(CCC)C(=O)NO` [VALPROPYLHYDROXAMIC ACID], the half-maximal inhibitory concentration (IC50) on Histone deacetylase 8 was 39 µM; on Histone deacetylase 9, 91 µM. Moreover, the inhibition entry in experiment [1] and in experiment [2] was “Active” each time. Further, the inhibition result in the experiment filed under Mus musculus is “inactive”.
